The subject of one data set is PD-1/PD-L1 complex. Conditions: cited from earlier work.
Data set [1] deals with human PD-1/PD-L1 interaction (Homo sapiens, UniProt Q9NZQ7). Put plainly: Protein-based PD-1/PD-L1 blocking assay. Format: binding. Conditions: human PD-L1/PD-1 protein interaction.
A further data set deals with trypsin. The settings on record: cited from earlier work.
The next data set concerns CT26 tumor. As to the kind of experiment: Anti-tumor activity and survival study in CT26 syngeneic Balb/c mouse model. Format: in vivo. In a few lines:
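CT26 cells (~1×10^6) implanted s.c. in the right flank of male and female Balb/c mice. At 200-250 mm3, mice were split into five groups of 4 female + 4 male. Test compound or anti-mouse PD-L1 antibody 0.5 mg/kg i.p. daily, day 10–18; saline i.p. control. Caliper volume = 1/2 × length × width2. RTV = day 18/day 10 volume; TGI on day 18; survival curves.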

Bridge positions count the residues as written; N and C are the ends. Square brackets hold non-standard residues; d marks the D form. Ends that are not written are not given here. Peptide text beside a SMILES is read from it.

Sequence of human PD-1/PD-L1 interaction (Q9NZQ7 19-238 limits assumed): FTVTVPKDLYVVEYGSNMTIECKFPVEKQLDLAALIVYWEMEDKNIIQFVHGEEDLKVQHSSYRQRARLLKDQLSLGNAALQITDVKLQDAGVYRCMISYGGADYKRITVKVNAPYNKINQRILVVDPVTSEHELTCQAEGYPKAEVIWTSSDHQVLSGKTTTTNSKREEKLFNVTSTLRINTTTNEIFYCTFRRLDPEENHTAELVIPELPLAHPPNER

For `C[C@@H](O)[C@H](NC(=O)N[C@@H](CC(N)=O)c1nc([C@@H](N)CO)no1)C(=O)O` [CA-170], the “blocking of the formation of the PD-1/PD-L1 complex” value with PD-1/PD-L1 complex is given as “could not block the formation of the PD-1/PD-L1 complex”.
Regarding “d(CNLNWTYYSRHC) ([dC][dN][dL][dN][dW][dT][dY][dY][dS][dR][dH][dC]; cysteine pairing not given here; also: retro-inverso) [retro-inverso sequence of the C7 peptide]”, in data set [1] (screening at 5 μM normalized against CLP-2), the “blocking efficiency / blocking activity (in words)” value is listed as “loss of the blocking efficiency”.
As for IDR-1018, the “time to degradation in trypsin” value with trypsin was “less than 30 min”.
Consider `CC(=O)N[C@H]1CSSC[C@@H](C(=O)N[C@@H](Cc2c[nH]c3ccccc23)C(=O)N[C@@H](CC(N)=O)C(=O)N[C@@H](CC(C)C)C(=O)N[C@@H](CC(N)=O)C(=O)N[C@H](C(N)=O)[C@@H](C)O)NC(=O)[C@H](Cc2ccc(O)cc2)NC(=O)[C@H](Cc2ccc(O)cc2)NC(=O)[C@H](CO)NC(=O)[C@H](CCCNC(=N)N)NC(=O)[C@H](Cc2c[nH]cn2)NC1=O` [C12] (Ac-CHRSYYCWNLNT-NH2; disulfide 1-7; N-terminus and C-terminus assumed), for which the “increase in the blocking efficiency (normalized against the parent peptide CLP-2)” value in data set [1] (peptide at 5 μM) is given as about 2 fold. In the data set with CT26 tumor (0.5 mg/kg intraperitoneally daily), the “survival of the mice compared with the saline group” value is on record as “significant improvement in survival”. For the same molecule, in the data set with CT26 tumor (0.5 mg/kg intraperitoneally daily from day 10 to day 18, CT26 Balb/c mice), the “anti-tumor activity (tumor growth) compared with the saline group” value is “significant anti-tumor activity”.

Source of the values: paper PMC10671706 (Journal of medicinal chemistry, 2022).
